Source: PubChem BioAssay
This is a sample that favours compounds with a hit; in the whole collection about 2.5% have one here.
Efflux pump mplx = inhibitors of Candida efflux pumps in yeast, primary screen, S. cerevisiae, Nile Red, multiplex; inhibition, % at 10 µM; S. cerevisiae Candida pump triplex; hit rate 0.44% among 330,000;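 active = plate passing quality check with inhibition over a set limit, or well fluorescence over plate mean plus 4 SD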;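 also: Nile Red retained in pooled yeast measured as flow cytometry median fluorescence; higher means more Nile Red kept so more efflux inhibition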
ABCB1 block = ABCB1 efflux pump inhibitors, primary screen, cell-based, multiplex, flow cytometry, ABCG2 counter-screen; ATP-dependent translocase ABCB1 (Homo sapiens), P08183; CCRF-Adr cells, JC-1 efflux; inhibition, % at 6.6 µM; hit rate 0.067% among 190,000; in the data active = inhibition above about 40%;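 also: higher value means more JC-1 retained so stronger ABCB1 efflux block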
MEKK2mut PB1 HTS = MEK5 binding signal on mutant MEKK2 PB1, primary screen, biochemical, multiplex bead flow cytometry, Alexa488-MEK5; Alexa488-MEK5 binding to MEKK2 mutant; hit rate 0.35% among 290,000; percent response, % at 10 µM; AID 1530, 2009; in the data active = percent response above about 24%, passing the limit was not always enough
MEKK3 PB1 HTS = modulators of MEKK3-MEK5 PB1 binding, primary screen, biochemical, wildtype MEKK3, multiplex bead flow cytometry, Alexa488-MEK5; binding response (% of control), % at 10 µM; Mitogen-activated protein kinase kinase kinase 3 (Homo sapiens), Q99759; bead-based flow cytometry, Alexa488-MEK5 binding to MEKK3; actives lie on both sides; 0 = blocked by unlabeled MEK5, 100 = vehicle; hit rate 1.4% among 290,000;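 active = binding response more than 3 SD above or below the average of its plate-row segment, actives on both sides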;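 also: Alexa488 bead fluorescence after subtracting the streptavidin-only scavenger bead signal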
Target sequence (Q99759 whole entry, looked up): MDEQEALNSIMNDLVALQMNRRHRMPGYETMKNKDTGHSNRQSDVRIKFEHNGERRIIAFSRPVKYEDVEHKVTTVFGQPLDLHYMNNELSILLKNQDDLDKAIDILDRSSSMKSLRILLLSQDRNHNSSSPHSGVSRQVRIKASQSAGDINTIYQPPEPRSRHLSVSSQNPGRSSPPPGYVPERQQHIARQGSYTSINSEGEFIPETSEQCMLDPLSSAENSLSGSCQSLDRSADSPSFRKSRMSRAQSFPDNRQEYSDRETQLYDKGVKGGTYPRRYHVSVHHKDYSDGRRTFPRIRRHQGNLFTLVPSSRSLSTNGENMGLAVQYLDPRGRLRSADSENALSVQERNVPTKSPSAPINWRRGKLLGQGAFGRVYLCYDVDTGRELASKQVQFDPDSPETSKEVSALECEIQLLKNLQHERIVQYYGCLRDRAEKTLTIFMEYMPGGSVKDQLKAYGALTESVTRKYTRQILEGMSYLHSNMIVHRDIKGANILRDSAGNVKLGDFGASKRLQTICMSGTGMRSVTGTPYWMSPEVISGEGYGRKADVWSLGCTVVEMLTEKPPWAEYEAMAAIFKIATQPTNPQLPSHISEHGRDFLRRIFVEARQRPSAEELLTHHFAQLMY
ABCG2 block = ABCG2 efflux pump inhibitors, primary screen, multiplex with ABCB1, IgMXP3 cells, flow cytometry. inhibition, % at 6.6 µM. hit rate 0.1% among 190,000. Broad substrate specificity ATP-binding cassette transporter ABCG2 (Homo sapiens), Q9UNQ0. JC-1 efflux;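 active = inhibition above 80%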
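material = IgMXP3 (ABCG2) plus far-red-tagged CCRF-Adr (ABCB1) cells | amount = 3 million cells/mL, equal mix of both lines | also added = JC-1 transporter substrate | dosing = one concentration, 6.6 µM final | schedule = 10 min at 25 °C | measured by = flow cytometric JC-1 green MFI at 530 nm | read-out basis = percent efflux inhibition, scaled nicardipine 100% to DMSO 0%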
MEKK2 WT-MEK5 = modulators of MEK5 binding to wildtype MEKK2, primary screen, biochemical, multiplex bead flow cytometry, Alexa488-MEK5; Mitogen-activated protein kinase kinase kinase 2 (Homo sapiens), Q9Y2U5; Alexa488-MEK5 binding to MEKK2 WT; actives lie on both sides; binding response (% of control), % at 10 µM; hit rate 1.1% among 290,000; AID 1531, 2009; in the data active = binding response below about 67% or above about 130%
MEKK2wt confirm = modulators of MEK5 binding to wildtype MEKK2, confirmation, biochemical, single concentration, multiplex bead flow cytometry; Alexa488-MEK5 binding to MEKK2 WT; actives lie on both sides; binding response (% of control), % at 10 µM; hit rate 2.4% among 5,900; shares compounds with MEKK3 PB1 HTS; in the data active = binding response below about 16% or above about 210%; inactive = in between
MEKK2mut-MEK5 = mutant MEKK2 PB1-MEK5 binding signal retest – biochemical, single concentration, multiplex bead flow cytometry, confirmation | shares compounds with MEKK3 PB1 HTS | Alexa488-MEK5 binding to MEKK2 mutant | percent response, % at 10 µM | hit rate 2% among 5,900 | AID 1893, 2009; in the data active = percent response mostly above about 71%, no sharp cut-off; inactive = mostly below about 38%;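 also: higher means compound restores mutant binding toward wildtype level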
MEKK3-MEK5 inh = MEKK3 wild-type PB1 binding to MEK5, inhibitors, confirmation, biochemical, bead multiplex flow cytometry, single concentration, wildtype. shares compounds with MEKK3 PB1 HTS. Alexa488-MEK5 binding to MEKK3; stronger effect = lower value. binding response (% of control), % at 10 µM. hit rate 1.8% among 5,900;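 active = binding response below 72% of control, or above a set upper limit, though filed actives all read lower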
Numbers stand for hits; . = inactive; / = not tested or not shown; [ ] = dose if it differs, or a comment.

SMILES | Efflux pump mplx | ABCB1 block | MEKK2mut PB1 HTS | MEKK3 PB1 HTS | ABCG2 block | MEKK2 WT-MEK5 | MEKK2wt confirm | MEKK2mut-MEK5 | MEKK3-MEK5 inh
CCOc1nc(Nc2ccc(F)cc2)nc(N2CCN(c3ccc(OC)cc3)CC2)n1 | . | . | . | . | . | . | / | / | /
Cc1oc(C)c(C(=O)O)c1C(=O)O | . | / | . | 45.0[inhibitor] | / | . | . | . | .
CN(C)S(=O)(=O)c1cccc(COc2ncnc3c(Cl)cc(Cl)cc23)c1 | . | / | . | . | / | . | / | / | /
O=C(O)/C=C/c1ccc([N+](=O)[O-])o1 | . | . | . | 130 | . | . | . | . | .
Cc1cc(C)nc(NNC(=O)c2ccccc2O)n1 | . | . | . | 129 | . | . | . | . | .
O=C1CCCc2nc(NCc3ccco3)ncc21 | . | . | 24 | . | . | . | . | . | .
COc1ccccc1CN1CCCC(C(=O)N(C)Cc2ccccc2)C1 (stereo not drawn) | / | . | . | . | . | . | / | / | /
Cc1nc(-c2ccc(Br)cc2)ccc1C(=O)O | . | . | . | . | . | . | / | / | /
COc1ccc(-c2noc(CCC(=O)NC3CCN(Cc4ccccc4)CC3)n2)cc1 | . | . | . | . | . | . | / | / | /
Cc1cc(NC(=O)c2ccccc2O)nc(C)n1 | . | . | . | . | . | . | / | / | /
COc1cccc(/C=C/C(=O)OCC(=O)Nc2nnc(-c3ccccc3)o2)c1 | . | / | / | / | / | / | / | / | /
CCS(=O)(=O)N1CCC(C(=O)NCCC2=CCCCC2)CC1 | . | . | . | 73[inhibitor] | . | . | . | . | .
CCn1c(SCC(=O)NNC(=O)c2ccccc2)nnc1-c1ccco1 | . | . | . | 73.0[inhibitor] | . | . | . | . | .
O=C(N1CCOCC1)N1CCN(c2ccccn2)CC1 | . | . | . | . | . | . | / | / | /
COc1ccc(C)cc1Nc1n[n+](-c2ccccc2)c(-c2c(Cl)cccc2Cl)s1 | . | / | . | . | / | . | / | / | /
Cc1cccc(OCC(=O)Nc2ccccc2C(=O)N2CCOCC2)c1 | . | . | . | 130 | . | . | . | . | .
CSc1nc(-c2ccccc2)nn1C(=O)c1ccco1 | . | . | . | 1.0[inhibitor] | . | 1.0[inhibitor] | . | . | .
Cc1ccc2[nH]c(C)c(/C=N/Nc3nc4ccccc4s3)c2c1 | . | . | . | . | . | 138.0 | . | . | .
CC1CN(C(=S)Nc2ccccc2C(F)(F)F)CC(C)O1 (stereo not drawn) | . | / | . | . | / | . | / | / | /
Cc1cc(C)nc(NN=C(c2ccccc2)c2ccccc2)n1 | . | . | . | . | . | . | / | / | /
CCn1c(Cc2ccc(OC)cc2)nnc1SCc1nc2ccccc2c(=O)[nH]1 | . | . | . | . | . | . | / | / | /
O=C(Cn1cnc2ccccc21)N/N=C/c1cccs1 | . | . | . | 129 | . | . | . | . | .
CC(=O)N1[C@H](Cc2ccccc2)C=C[C@]1(C)C(=O)NCc1ccccn1 | . | . | . | . | . | . | / | / | /
COC(=O)c1c(NC(=O)c2nc3ccccc3s2)sc2c1CC(C)(C)NC2(C)C | . | . | 69.0 | . | . | 210.0 | . | . | .
COc1ccccc1CNC(=O)CSc1ccc(C)cc1 | . | . | . | 145.0 | . | . | . | . | .
SMILES | Efflux pump mplx | ABCB1 block | MEKK2mut PB1 HTS | MEKK3 PB1 HTS | ABCG2 block | MEKK2 WT-MEK5 | MEKK2wt confirm | MEKK2mut-MEK5 | MEKK3-MEK5 inh
COc1cc(OC)c2c(-c3ccccc3)cc(=O)oc2c1C(CCN1CCCC(C)C1)c1ccc2c(c1)OCO2 (stereo not drawn) | . | / | 26 | . | / | 183 | . | . | .
CC1(C)Cc2cccc(OCC(O)CN3CCN(c4ccccn4)CC3)c2O1 (stereo not drawn) | / | . | . | 127.0 | . | . | . | . | .
CCOC(=O)C1CCN(C(=O)Cc2ccc(OC)c(OC)c2)CC1 | . | . | . | 81.0[inhibitor] | . | . | . | . | .
CCCCCCCCCCOC(=O)Cn1c(COc2ccccc2OC)[n+](C)c2ccccc21 | . | / | 61 | . | / | 238 | 251 | 141 | .
O=C1CCCc2c1sc1nc3n(c(=O)c21)CCCCC3 | . | . | . | . | . | 139 | . | . | .
CN(C)CCCN(C(=O)c1ccc(S(=O)(=O)N(C)C)cc1)c1nc2cc3c(cc2s1)OCO3 | . | . | . | . | . | . | / | / | /
COc1nc(NCCC2=CCCCC2)nc(OC)n1 | . | . | . | 124 | . | . | . | . | .
COc1ccc(C(CCNC(C)c2ccccc2)C(C)C)cc1 (stereo not drawn) | . | / | . | . | / | . | / | / | /
CCO[C@H]1OC(C(=O)NCc2nc3ccccc3[nH]2)=C[C@@H](C2CC2)[C@@H]1CCCO | . | . | . | 1.0[inhibitor] | . | 2.0[inhibitor] | . | . | .
COc1cc(-n2c(=O)c3ccccc3n(Cc3ccccc3)c2=O)cc(OC)c1OC | . | . | . | 134.0 | . | . | . | . | .
COc1ccc(-n2c(=O)c3ccccc3n(CC(=O)NC3CCCCC3)c2=O)cc1 | . | . | . | 124 | . | . | . | . | .
C#CCOCCOCCOCCNc1nc(N2CCN(C(=O)[C@H](CCCCN)n3cc([C@@H](N)[C@H](C)CC)nn3)CC2)nc(N2CCN(C(=O)[C@H](CCCCN)n3cc([C@@H](N)CC(N)=O)nn3)CC2)n1 | . | / | / | / | / | / | / | / | /
COc1cc(Cl)c(C)cc1NC(=O)c1cc(S(=O)(=O)N(C)C)ccc1N1CCCC1 | . | . | . | 148 | . | . | . | . | .
C#CCOCCOCCOCCNc1nc(N2CCN(C(=O)[C@H](CCC(=O)O)n3cc(C(N)Cc4ccc(O)cc4)nn3)CC2)nc(N2CCN(C(=O)[C@H](Cc3cc4ccccc4[nH]3)n3cc(C(N)[C@H](C)CC)nn3)CC2)n1 (stereo partly drawn) | . | . | . | . | . | 153 | . | . | .
Cc1c(NC(=O)CCc2ccccc2)cccc1[N+](=O)[O-] | . | . | . | . | . | . | / | / | /
